Drawing on ChEMBL document CHEMBL2424622, “Development of amino-pyrimidine inhibitors of c-Jun N-terminal kinase (JNK): kinase profiling guided optimization of a 1,2,3-benzotriazole lead” (Bioorg Med Chem Lett, 2013), this text covers inhibition for five compounds.

The species entered for one assay is Homo sapiens. In words: Competitive binding affinity to EGFR E746 to A750 deletion mutant (unknown origin) at 10 uM in presence of ATP relative to control. An outline of the steps: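 Screened at 10 µM in an in vitro ATP-site competition binding assay across a diverse panel of 128 kinases, with this kinase as one panel member. Readout is binding relative to control.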

In assay [1] the target is Serine/threonine-protein kinase 24 (Homo sapiens) (UniProt Q9Y6E0). As to the kind of experiment: Competitive binding affinity to MST3 (unknown origin) at 10 uM in presence of ATP relative to control.
Serine/threonine-protein kinase 24 (Homo sapiens), sequence (Q9Y6E0 whole entry, looked up): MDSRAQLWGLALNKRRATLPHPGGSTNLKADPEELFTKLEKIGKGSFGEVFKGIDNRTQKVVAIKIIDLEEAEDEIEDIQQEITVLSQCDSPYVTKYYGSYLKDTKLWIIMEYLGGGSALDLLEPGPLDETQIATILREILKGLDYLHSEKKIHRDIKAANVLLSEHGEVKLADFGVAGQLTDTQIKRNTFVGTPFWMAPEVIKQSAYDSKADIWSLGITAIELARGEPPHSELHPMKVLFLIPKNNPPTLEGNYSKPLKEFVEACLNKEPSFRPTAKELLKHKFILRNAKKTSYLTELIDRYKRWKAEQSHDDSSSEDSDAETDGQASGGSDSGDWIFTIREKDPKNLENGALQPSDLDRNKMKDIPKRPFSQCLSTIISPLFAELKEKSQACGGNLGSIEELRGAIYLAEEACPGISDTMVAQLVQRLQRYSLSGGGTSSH
Assay [2] has as its target T1, Serine/threonine-protein kinase LATS2 (Homo sapiens) (UniProt Q9NRM7).
T1 sequence (whole entry): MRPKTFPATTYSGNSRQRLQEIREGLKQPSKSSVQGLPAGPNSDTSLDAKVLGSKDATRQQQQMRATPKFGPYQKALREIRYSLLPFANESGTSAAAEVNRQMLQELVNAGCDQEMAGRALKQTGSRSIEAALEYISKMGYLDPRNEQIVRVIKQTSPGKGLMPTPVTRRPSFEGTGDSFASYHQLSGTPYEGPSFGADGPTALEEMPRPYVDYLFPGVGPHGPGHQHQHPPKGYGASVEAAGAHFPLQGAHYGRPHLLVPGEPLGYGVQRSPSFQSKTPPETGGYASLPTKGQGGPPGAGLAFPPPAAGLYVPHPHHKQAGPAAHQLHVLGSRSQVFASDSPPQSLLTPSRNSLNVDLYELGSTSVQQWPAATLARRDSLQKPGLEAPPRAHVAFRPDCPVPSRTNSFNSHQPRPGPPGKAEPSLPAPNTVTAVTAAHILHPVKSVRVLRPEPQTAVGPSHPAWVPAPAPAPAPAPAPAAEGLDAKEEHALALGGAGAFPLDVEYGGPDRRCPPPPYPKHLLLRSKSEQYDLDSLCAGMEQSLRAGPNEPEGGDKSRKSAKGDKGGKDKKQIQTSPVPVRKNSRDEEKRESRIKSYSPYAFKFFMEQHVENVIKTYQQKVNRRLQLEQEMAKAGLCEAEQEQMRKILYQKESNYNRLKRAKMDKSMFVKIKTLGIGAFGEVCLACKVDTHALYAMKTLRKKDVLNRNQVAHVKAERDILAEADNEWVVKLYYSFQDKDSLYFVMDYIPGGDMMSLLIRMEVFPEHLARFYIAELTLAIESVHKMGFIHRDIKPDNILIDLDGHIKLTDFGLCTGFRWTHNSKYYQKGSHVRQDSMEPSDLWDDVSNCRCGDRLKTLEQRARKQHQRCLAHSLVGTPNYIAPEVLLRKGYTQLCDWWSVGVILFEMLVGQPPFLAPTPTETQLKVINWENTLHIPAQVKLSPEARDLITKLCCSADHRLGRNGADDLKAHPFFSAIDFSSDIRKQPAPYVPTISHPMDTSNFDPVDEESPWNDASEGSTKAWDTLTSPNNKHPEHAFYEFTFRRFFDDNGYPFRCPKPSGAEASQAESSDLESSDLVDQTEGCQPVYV
In words: Competitive binding affinity to LATS2 (unknown origin) at 10 uM in presence of ATP relative to control.

Assay [3] has as its target T2, Tyrosine-protein kinase JAK3 (Homo sapiens) (UniProt P52333).
T2 sequence (whole entry): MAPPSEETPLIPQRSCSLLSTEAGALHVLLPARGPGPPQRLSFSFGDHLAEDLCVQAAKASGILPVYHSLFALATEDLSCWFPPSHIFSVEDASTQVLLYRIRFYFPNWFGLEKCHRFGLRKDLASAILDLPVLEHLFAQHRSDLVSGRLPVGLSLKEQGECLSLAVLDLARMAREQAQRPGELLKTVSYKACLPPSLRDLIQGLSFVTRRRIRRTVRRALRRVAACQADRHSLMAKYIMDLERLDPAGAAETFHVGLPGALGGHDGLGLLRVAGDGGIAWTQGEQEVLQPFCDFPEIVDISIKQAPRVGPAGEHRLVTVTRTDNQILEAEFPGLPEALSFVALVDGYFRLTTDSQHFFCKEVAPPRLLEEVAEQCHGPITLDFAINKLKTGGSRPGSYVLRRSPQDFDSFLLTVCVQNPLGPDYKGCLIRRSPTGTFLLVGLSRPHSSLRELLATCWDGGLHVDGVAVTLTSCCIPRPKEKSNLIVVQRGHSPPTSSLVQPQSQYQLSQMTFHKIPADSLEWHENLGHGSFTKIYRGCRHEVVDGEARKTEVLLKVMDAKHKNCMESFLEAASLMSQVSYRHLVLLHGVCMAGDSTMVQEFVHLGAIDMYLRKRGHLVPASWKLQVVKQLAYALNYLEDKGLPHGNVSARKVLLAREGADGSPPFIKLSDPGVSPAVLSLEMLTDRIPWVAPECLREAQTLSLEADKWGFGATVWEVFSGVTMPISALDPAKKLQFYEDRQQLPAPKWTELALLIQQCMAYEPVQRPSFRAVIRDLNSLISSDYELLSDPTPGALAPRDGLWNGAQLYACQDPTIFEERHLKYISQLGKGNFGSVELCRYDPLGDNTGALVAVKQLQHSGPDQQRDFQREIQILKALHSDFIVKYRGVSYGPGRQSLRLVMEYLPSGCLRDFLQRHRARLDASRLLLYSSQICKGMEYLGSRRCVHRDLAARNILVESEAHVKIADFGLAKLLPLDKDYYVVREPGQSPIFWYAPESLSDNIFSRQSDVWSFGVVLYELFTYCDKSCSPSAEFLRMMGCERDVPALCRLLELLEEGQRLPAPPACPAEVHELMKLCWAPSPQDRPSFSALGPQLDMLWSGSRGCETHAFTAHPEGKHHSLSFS
As to the kind of experiment: Competitive binding affinity to JAK3 kinase domain 2 (unknown origin) at 10 uM in presence of ATP relative to control.

For assay [4], the target named is Death-associated protein kinase 1 (Homo sapiens, UniProt P53355). As to the kind of experiment: Competitive binding affinity to DAPK1 (unknown origin) at 10 uM in presence of ATP relative to control.
Death-associated protein kinase 1, sequence (P53355 whole entry, looked up, canonical isoform): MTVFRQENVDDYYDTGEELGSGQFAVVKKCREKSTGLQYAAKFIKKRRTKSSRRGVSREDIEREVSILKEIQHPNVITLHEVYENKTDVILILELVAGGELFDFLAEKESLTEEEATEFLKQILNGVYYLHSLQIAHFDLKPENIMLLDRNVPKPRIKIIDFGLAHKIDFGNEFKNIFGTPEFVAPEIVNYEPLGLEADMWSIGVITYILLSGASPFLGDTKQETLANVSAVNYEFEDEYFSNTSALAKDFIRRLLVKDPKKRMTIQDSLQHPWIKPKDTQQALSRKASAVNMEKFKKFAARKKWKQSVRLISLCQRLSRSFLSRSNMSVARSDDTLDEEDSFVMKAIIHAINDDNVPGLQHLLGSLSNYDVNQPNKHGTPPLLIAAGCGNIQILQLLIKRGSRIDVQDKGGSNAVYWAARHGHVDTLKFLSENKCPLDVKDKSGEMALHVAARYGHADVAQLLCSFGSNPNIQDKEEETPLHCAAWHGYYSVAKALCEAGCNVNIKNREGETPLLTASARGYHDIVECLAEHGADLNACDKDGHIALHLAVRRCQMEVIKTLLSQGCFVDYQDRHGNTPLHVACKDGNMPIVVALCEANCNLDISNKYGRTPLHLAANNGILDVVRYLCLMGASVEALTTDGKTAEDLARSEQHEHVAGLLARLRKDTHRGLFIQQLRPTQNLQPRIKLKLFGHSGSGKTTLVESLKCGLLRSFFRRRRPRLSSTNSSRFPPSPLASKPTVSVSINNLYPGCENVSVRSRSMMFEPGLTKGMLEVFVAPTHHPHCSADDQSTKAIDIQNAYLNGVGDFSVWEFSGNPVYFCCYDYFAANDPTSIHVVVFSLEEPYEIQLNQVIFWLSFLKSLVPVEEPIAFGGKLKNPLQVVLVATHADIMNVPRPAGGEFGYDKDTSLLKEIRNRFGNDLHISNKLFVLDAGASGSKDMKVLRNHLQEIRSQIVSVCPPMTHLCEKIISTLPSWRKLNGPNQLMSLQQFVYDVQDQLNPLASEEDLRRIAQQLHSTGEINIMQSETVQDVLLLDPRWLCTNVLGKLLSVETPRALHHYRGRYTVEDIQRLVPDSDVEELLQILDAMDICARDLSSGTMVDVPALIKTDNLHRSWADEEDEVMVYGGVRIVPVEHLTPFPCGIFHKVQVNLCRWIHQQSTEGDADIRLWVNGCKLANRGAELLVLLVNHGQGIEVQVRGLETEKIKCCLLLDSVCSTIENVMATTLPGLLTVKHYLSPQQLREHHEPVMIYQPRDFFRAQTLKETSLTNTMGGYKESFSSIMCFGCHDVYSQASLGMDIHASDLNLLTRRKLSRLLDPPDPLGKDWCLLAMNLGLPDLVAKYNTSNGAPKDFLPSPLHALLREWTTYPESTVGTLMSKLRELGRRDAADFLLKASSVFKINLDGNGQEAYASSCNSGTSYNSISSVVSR
Assay [5] concerns the target Casein kinase I isoform gamma-3 (Homo sapiens) (UniProt Q9Y6M4). As to the kind of experiment: Competitive binding affinity to CSNK1G3 (unknown origin) at 10 uM in presence of ATP relative to control.
The target of assay [6] is Citron Rho-interacting kinase (Homo sapiens, UniProt O14578). In words: Competitive binding affinity to CIT (unknown origin) at 10 uM in presence of ATP relative to control.
Citron Rho-interacting kinase, sequence (O14578 whole entry, the tested form may be a part): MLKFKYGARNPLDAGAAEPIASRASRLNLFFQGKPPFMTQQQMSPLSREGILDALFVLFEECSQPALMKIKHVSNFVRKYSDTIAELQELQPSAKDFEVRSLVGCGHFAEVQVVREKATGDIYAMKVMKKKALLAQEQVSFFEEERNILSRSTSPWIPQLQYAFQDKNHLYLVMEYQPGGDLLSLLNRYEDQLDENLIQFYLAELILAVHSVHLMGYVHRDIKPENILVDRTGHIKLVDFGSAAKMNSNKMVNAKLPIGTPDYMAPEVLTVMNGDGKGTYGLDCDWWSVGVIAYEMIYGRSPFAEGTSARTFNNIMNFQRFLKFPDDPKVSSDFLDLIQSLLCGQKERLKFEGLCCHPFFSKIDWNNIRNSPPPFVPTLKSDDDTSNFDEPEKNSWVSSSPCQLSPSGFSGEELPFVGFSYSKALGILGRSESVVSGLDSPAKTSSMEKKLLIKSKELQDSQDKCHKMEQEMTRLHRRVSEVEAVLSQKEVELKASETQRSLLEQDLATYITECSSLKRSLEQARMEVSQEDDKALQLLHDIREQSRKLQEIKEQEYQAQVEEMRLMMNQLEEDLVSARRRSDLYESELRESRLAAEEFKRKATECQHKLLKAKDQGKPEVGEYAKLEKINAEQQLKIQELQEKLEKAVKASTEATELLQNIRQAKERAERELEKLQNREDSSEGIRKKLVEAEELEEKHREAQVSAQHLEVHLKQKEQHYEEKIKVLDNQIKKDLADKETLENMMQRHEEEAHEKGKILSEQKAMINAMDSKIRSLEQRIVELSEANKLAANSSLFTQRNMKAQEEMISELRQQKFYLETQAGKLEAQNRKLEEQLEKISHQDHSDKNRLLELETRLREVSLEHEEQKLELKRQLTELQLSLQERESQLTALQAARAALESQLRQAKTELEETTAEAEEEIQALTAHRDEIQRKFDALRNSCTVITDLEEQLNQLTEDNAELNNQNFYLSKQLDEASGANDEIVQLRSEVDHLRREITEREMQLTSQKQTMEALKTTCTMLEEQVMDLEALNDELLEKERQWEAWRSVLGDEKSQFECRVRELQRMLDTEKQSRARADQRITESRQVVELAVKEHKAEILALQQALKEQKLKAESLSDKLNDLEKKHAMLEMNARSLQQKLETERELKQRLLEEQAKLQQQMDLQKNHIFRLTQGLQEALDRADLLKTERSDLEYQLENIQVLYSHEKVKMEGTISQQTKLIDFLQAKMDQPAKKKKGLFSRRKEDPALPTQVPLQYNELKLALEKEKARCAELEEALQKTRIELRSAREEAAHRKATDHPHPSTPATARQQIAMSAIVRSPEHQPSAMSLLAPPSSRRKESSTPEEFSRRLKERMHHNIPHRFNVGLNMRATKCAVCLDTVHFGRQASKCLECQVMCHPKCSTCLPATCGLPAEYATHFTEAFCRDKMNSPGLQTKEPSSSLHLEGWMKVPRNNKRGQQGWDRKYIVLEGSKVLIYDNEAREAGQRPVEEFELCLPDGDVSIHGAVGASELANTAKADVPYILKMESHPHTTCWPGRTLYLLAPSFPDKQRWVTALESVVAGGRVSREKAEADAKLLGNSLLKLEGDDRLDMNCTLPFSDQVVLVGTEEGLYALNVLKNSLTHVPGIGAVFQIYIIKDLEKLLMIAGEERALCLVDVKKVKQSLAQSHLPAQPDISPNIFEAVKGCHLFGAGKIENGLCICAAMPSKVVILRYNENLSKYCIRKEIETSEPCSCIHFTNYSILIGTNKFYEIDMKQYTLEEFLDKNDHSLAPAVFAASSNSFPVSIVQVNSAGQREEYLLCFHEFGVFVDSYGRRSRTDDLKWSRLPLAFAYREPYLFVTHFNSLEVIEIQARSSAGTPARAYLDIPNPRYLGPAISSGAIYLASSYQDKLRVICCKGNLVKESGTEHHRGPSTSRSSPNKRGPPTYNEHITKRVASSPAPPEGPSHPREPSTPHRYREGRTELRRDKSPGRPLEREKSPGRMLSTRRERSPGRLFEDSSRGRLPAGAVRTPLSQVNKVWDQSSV
Assay [7] has as its target Ribosomal protein S6 kinase alpha-1 (Homo sapiens, UniProt Q15418). As to the kind of experiment: Competitive binding affinity to RPS6KA1 kinase domain 1 (unknown origin) at 10 uM in presence of ATP relative to control.
Assay [8] has as its target Protein kinase C delta type (Homo sapiens) (UniProt Q05655). As to the kind of experiment: Competitive binding affinity to PRKCD (unknown origin) at 10 uM in presence of ATP relative to control.
The target of assay [9] is Phosphatidylinositol 4-phosphate 5-kinase type-1 alpha (Homo sapiens) (UniProt Q99755). In words: Competitive binding affinity to PIP5K1A (unknown origin) at 10 uM in presence of ATP relative to control.

A value given as a limit tells only on which side of the number the result lay.

Ribosomal protein S6 kinase alpha-1, sequence (Q15418 whole entry, the tested form may be a part): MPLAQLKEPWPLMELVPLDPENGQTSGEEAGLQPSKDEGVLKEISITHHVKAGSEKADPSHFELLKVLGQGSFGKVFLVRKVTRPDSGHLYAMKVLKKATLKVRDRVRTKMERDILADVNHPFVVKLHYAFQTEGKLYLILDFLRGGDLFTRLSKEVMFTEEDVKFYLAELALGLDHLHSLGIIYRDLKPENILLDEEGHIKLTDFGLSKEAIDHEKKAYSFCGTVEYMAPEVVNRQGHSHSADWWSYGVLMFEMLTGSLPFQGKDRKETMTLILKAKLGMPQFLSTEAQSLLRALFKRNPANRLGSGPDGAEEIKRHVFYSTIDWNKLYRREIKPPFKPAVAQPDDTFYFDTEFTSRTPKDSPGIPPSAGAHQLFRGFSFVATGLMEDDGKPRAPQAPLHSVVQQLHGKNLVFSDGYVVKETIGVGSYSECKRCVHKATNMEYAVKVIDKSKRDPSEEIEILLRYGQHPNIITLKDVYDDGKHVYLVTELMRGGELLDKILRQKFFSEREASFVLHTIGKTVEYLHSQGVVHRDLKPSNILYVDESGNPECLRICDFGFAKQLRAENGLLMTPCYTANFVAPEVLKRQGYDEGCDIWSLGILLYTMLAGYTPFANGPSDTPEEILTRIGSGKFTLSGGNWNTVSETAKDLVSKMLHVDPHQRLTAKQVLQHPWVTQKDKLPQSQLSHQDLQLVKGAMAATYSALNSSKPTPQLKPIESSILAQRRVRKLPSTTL
Casein kinase I isoform gamma-3 (Homo sapiens), sequence (Q9Y6M4 whole entry, looked up, canonical isoform): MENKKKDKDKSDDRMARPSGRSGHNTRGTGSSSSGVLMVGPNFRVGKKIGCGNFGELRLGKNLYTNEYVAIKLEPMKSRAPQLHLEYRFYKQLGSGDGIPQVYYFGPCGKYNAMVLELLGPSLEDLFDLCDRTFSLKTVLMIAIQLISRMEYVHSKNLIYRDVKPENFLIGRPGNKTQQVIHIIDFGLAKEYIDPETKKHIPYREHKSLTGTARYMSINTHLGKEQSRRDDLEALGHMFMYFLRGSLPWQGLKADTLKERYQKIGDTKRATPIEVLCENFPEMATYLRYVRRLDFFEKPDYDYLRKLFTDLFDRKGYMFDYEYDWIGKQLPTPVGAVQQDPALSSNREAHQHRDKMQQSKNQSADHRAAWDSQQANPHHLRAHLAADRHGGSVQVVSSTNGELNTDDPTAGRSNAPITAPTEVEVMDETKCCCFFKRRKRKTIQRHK

As for `O[C@H]1CC[C@H](Nc2nccc(-c3n[nH]c4ccccc34)n2)CC1`, the inhibition in the assay filed under Homo sapiens was under 50%.
As for `O[C@H]1CC[C@H](Nc2nccc(-n3ccc4ccccc43)n2)CC1`, the inhibition in [1] is 83%; in [2], under 50%; in [3] it was under 50%; in the assay filed under Homo sapiens, under 50%; in assay [4], under 50%; in assay [5], under 50%. Also, the inhibition in assay [6] is 79%; in assay [7] it was 66%; in assay [8], under 50%; in assay [9] it was under 50%.
Take `O[C@H]1CC[C@H](Nc2nccc(-n3ncc4ccccc43)n2)CC1`: the inhibition in assay [1] was 78%; in [2], under 50%; in assay [3], under 50%; in the assay filed under Homo sapiens it was 99%; in [4], under 50%; in assay [5] it was under 50%. Also, the inhibition in assay [6] was 75%; in assay [7], 91%; in [8] it was under 50%; in assay [9], 88%.
Consider `O[C@H]1CC[C@H](Nc2nccc(-n3nnc4ccccc43)n2)CC1`, for which the inhibition in assay [1] was 78%; in assay [2], under 50%; in assay [3], under 50%; in the assay filed under Homo sapiens, under 50%; in assay [4], 98%; in assay [5], 96%. Besides, the inhibition was 98% in assay [6], 100% in [7], under 50% in assay [8] and 94% in assay [9].
As to `CS(=O)(=O)CCCOc1cccc2c1ccn2-c1ccnc(N[C@H]2CC[C@H](C(=O)N3CCC(O)CC3)CC2)n1`, the inhibition in assay [4], in [6] and in assay [7] was over 85% in each case.
